# HCT116 PTEN-null = suppresses growth of cells with PTEN deletion; actives 1.2% (n = 140,000); viability, % at 10 µM; HCT116 PTEN-null viability, CellTiter-Glo, 60 h; stronger effect = lower value;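 active = viability at or below a set limit, 4 SD under the median of all tested compounds, cut at about 3.7% in these data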;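 also: PTEN knockout HCT116 line with beta catenin targeted HCT116 as companion control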
# Yeast lifespan up = extends the lifespan of yeast; S. cerevisiae growth with nicotinamide, OD615; deaD strain in restrictive glucose medium; inhibition of the nicotinamide effect, % at 10 µM; actives 0.68% (n = 130,000); AID 775;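 active = inhibition above a set limit, placed 3 SD over the median of all compounds, cut at about 26% in these data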;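 also: 0% = nicotinamide-treated wells and 100% = cells grown without nicotinamide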
#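 Assay system: engineered S. cerevisiae DeaD replicative-lifespan strain, galactose-grown log-phase cells; medium: restrictive CSMM-D dextrose medium; also added: nicotinamide, 1.5 mM, co-present with compound; schedule: 48 h compound exposure at 30 °C, humidified; detection: absorbance at 615 nm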
# SDO1 yeast rescue = sdo1-depleted yeast growth rescue; z-score at 10 µM; AID 817; S. cerevisiae sdo1-depleted JHY4D growth rescue, OD600 30 h; stronger effect = higher value; pdr5 snq2 efflux-pump mutant strain; actives 0.21% (n = 140,000);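 active = z-score above 3 at both the 24 hr and the 30 hr optical density reads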;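 also: z-score against mean and SD of all compound wells on the same plate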
# Yeast growth inh = chemicals that inhibit yeast BB579 growth in restrictive medium (lifespan-shortening candidates). actives 0.51% (n = 140,000). inhibition, % at 10 µM. S. cerevisiae BB579 growth, OD615, 48 h. AID 804;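 active = inhibition above a set limit, 3 SD over the mean compound inhibition, cut at about 44% in these data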
#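 Assay system – yeast BB579 (DeaD) · Dosing – single compound dose of 10 µM, 0.25% DMSO final · Detection – OD615 turbidity measurement · Buffer or medium – CSMM-D restrictive synthetic medium containing dextrose (glucose) · Benchmarks – positive control amphotericin B 10 µg/mL · Incubation – 48 h exposure, 30 °C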
# bCat KO growth = beta-catenin-lacking colon tumor cell growth suppression | HCT116 beta-catenin knockout viability, CellTiter-Glo, 60 h; stronger effect = lower value | viability, % at 10 µM | actives 1.5% (n = 140,000) | AID 818;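 active = viability at or under a set limit, the compound median less 4 SD, cut at about 6% in these data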;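 also: 0% = Hyamine 1622 control at 20 µM and 100% = untreated cell control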
# * hit, by the source's call; . = no result given. Shown are actives, neighbours in structure and some others; about 2.8% of the full set was active somewhere.
SMILES,HCT116 PTEN-null,Yeast lifespan up,SDO1 yeast rescue,Yeast growth inh,bCat KO growth
CSc1ccc(C(=S)N2CCN(Cc3ccccc3)CC2)cc1,104.4,30.7*,-0.24,-68.1,96.1
Cc1cccc(C(=O)O/N=C/c2c(N3CCOCC3)n(C)c3ccccc23)c1,16.4,-20.2,-1.33,52.6*,33.2
Cc1ccccc1C(=O)Nc1cc(S(=O)(=O)N2CCCCC2)ccc1N1CCN(C)CC1,82.8,4.2,0.14,2.1,78.3
CCOC(=O)CCNC(C(=O)OCC)c1ccccc1 (stereo not drawn),96.5,-5.3,0.31,6.1,101.1
CC1(C)NC(=O)N(CCOCCOc2c(Cl)cc(Cl)cc2Cl)C1=O,87.8,-16.6,0.55,-7.1,78.1
COc1ccc(N)c2c1C(=O)c1ccccc1C2=O,82.5,-8.9,-0.03,70.6*,80.2
COc1cccc(/C=C/C(=O)c2ccc(C)c([N+](=O)[O-])c2)c1,2.4*,0.4,-0.34,-15.2,2.7*
N=c1n(CC(=O)c2ccc([N+](=O)[O-])cc2)c2ccccc2n1Cc1ccccc1,1.8*,0.0,-1.36,-37.0,1.7*
Cc1ccc(CNC(=O)C(C)OC(=O)c2ccco2)cc1 (stereo not drawn),93.0,39.5*,-0.42,-10.4,94.2
O=C(NCc1ccco1)c1cccn2c(=O)c3cc4ccccc4cc3nc12,1.7*,3.8,-1.59,-9.7,2.6*
C/C(=N\NC(=O)c1cccc(Cl)c1)c1cccc(NC(=O)c2ccco2)c1,87.4,-14.3,-0.2,-13.3,101.6
CCOC(=O)Cc1c[nH]c2ccccc12,86.9,-2.2,0.99,-1.1,98.1
COC(=O)c1ccccc1NC(=O)C12CCC(C)(C(=O)O1)C2(C)C (stereo not drawn),96.2,-3.1,0.51,-28.1,84.1
C[n+]1ccccc1COc1ccc(C(C)(C)C)cc1,88.9,2.3,0.13,-13.8,79.3
CCCCCCCCn1c(=O)c(C(=O)OCC)c(O)c2ccccc21,104.2,39.1*,-0.18,16.2,98.2
COCc1cc(=O)[nH]c(Nc2nc(C)c3ccccc3n2)n1,2.3*,-6.4,-0.8,5.0,1.7*
CCOc1ccc(C(=O)SC2=NCCS2)cc1,101.8,52.5*,0.31,-47.9,95.0
Cc1ccc(OC(=S)Nc2ccc(F)cc2)cc1,88.9,.,-0.82,-14.0,92.9
O=c1cc(O)c2sc3nc(-c4cccnc4)cc(C(F)(F)F)c3c2[nH]1,99.6,-5.2,-0.25,-10.6,93.9
O=C(/C=C/Sc1ccccc1)c1ccccc1,1.4*,24.7,-0.18,-72.0,2.1*
Cc1ccc(C(=O)NCC(=O)NCC(=O)OCC(=O)c2ccc(F)cc2)cc1,86.6,-1.8,-0.6,4.4,91.9
Oc1c(Br)cc(Br)cc1/C=N/c1nc2c(s1)CCCC2,99.3,-14.9,-0.03,99.3*,98.1
CCc1[nH]nc2c1C(c1ccsc1)C(C#N)=C(N)O2 (stereo not drawn),96.1,.,1.25,-19.1,82.4
O=C(N/N=C/c1cc(Br)c(Br)o1)C(O)c1ccccc1 (stereo not drawn),103.4,-2.1,-0.07,-24.6,98.0
O=C(O)c1ccc(SCc2cnc(Cl)s2)cc1,93.2,-18.0,0.05,97.2*,99.6
SMILES,HCT116 PTEN-null,Yeast lifespan up,SDO1 yeast rescue,Yeast growth inh,bCat KO growth
Cc1ccc(C(=O)OCn2ncc(Cl)c(Cl)c2=O)cc1,1.2*,-12.0,-2.86,86.2*,1.0*
CC(=O)c1ccc(Sc2nnnn2-c2ccccc2)c([N+](=O)[O-])c1,5.8,12.5,-0.02,-13.6,5.7*
O=C(O)c1cc2c(s1)-c1ccccc1CC2,93.6,-6.9,-0.01,45.5*,85.6
Nc1ccc(O)c2c1C(=O)c1ccccc1C2=O,72.0,-4.8,-0.75,69.4*,66.3
CCCCC(=O)Nc1sc2c(c1C(=O)OCC)CCC(C=O)=C2Cl,1.1*,-1.1,-1.07,-17.1,1.4*
N/C(=N\OC(=O)C(c1ccccc1)c1ccccc1)c1ccccn1,80.5,.,-1.85,-0.1,83.5
CC(Cl)C(=O)NC(=O)NC12CC3CC(CC(C3)C1)C2 (stereo not drawn),72.0,21.7,-0.02,-19.2,69.6
C=CCSC(=C(C#N)C#N)c1cc2c([nH]1)CCCC2,1.9*,-8.1,-1.92,60.7*,2.6*
O=S1(=O)CCC(NS(=O)(=O)/C=C/c2ccccc2)C1 (stereo not drawn),91.8,-9.3,-0.06,-38.3,92.4
